“Also recorded” adds a separate entry of the source.

The test system of test [1] is m6 TCR. The format is binding, mouse. As to conditions: calculated from the flow cytometry kd, room temperature. The method, boiled down:
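T2-Ld cells (human lymphoblastoid line expressing Ld, ~3 × 10^6/ml) were loaded with peptide (~1–10 μM final) for 2 h at 37°C. They were stained for 30 min with full-length m6 TCR Drosophila supernatant, washed, and held at room temperature in PBS/1% BSA with F23.2 IgG (~300 μg/ml) as competitor. At timed points, ice-cold washes were done and residual TCR was detected by F23.1-biotin/SAv:PE flow cytometry. n = 2–3.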

The test system of test [2] is m6 TCR. In words: SPR of TCR binding to immobilized null MCMV/L^d/Ig. More on the design: species or system mouse. As to conditions: PBS, 25°C. The method, boiled down: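 MCMV-loaded Ld/IgG1 fusion (peptide at 100-fold molar excess, pH 6.5, 37°C 1.5 h; refolded pH 7.4, 4°C 24 h; G-200 repurified) was captured on a CM5 chip coated with rabbit anti-mouse IgG. Drosophila-expressed His6 soluble m6 TCR, Ni-NTA and gel-filtration purified, was injected at several concentrations at 30 μl/min. Responses were blank-surface subtracted; regeneration used 10 mM glycine, pH 1.5.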

As to “QL9-M5: QL9 variant containing a position five (Phe) substitution (QLSPMPFDL)”, the “t1/2 of m6 TCR on cell-bound peptide/L^d” value with m6 TCR [1] is listed as 140 s. The same measure, in the same setting: in the case of “QL9-Y5: QL9 variant with a Tyr substitution for the Phe at position 5 (QLSPYPFDL)” it was 1,180 s.

Consider YPHFMPTNL [MCMV], for which the “TCR binding to peptide/L^d/Ig immobilized on the chip” value with m6 TCR [2] was “not observed; also recorded: undetectable”.
